High-throughput results (PubChem BioAssay)
Beta apoptosis = blocks beta cell apoptosis. 300,000 compounds, 0.8% hits. AID 435005. protection from apoptosis, % (concentration not given with the values). INS-1E cytokine-induced death, ATP luminescence, 48 h; percent of positive-control rescue, neutral wells zero;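 active means Every replicate reaches about 75%, or at least half do and their mean reaches it too, limit read from the data; inconclusive means At least half of replicates reach the limit but their mean does not; inactive means Under half of replicates reach the limit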;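 further: higher means more ATP so stronger rescue from cytokine killing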
HIF activator = HIF pathway transcriptional activation. U2OS HRE-luciferase reporter, luminescence; normalized: DMSO 0%, desferrioxamine 100%. activation, % at 7.5 µM (by protocol). 300,000 compounds, 0.32% hits. AID 1910;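 active means mean activation of at least 10% of the iron chelator positive control signal, with at least half of replicates also reaching 10%; inconclusive means mean and replicate majority disagree about reaching 10%; inactive means mean and most replicates under 10%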
KLF5 inhibitor = kruppel-like factor 5 inhibition | DLD-1 KLF5 promoter-luciferase reporter, luminescence | inhibition, % at 5 µM | AID 1700 | 290,000 compounds, 0.23% hits;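 active means inhibition above a per-plate limit of that plate's mean compound inhibition plus 3 SD, cut at about 60% in these data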;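 further: higher means less KLF5 promoter-driven luciferase light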
Bfl-1 A1 inh = inhibitors of the anti-apoptotic protein A1, read as caspase activation; MEF A1-2A-BIM cells, Caspase-Glo 3/7 luminescence, 3 h; percent of clofoctol response, vehicle zero; caspase activation, % (test concentration not listed); 330,000 compounds, 0.066% hits; AID 2462;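 active means over half of replicate activation scores above 10%, or exactly half above 10 with the replicate mean above 10; inconclusive means replicate mean below 10 yet half the replicates above 10; inactive means over half of replicates below 10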
T cruzi repl = blocks replication of Trypanosoma cruzi; inhibition, % (test concentration not listed); T. cruzi beta-gal in NIH3T3, luminescence, 90 h; AID 1885; 300,000 compounds, 1.4% hits;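 active means mean inhibition across valid replicates above about 55%, limit read from the data; inconclusive means mean below that limit but half or more replicates reach it; inactive means mean below it, under half of replicates reach it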;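 further: signal also drops with host cell toxicity which is not excluded here; higher percent means less beta-gal luminescence so fewer parasites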
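Incubation – ≥90 h infection period, 3 h prior cell attachment · System – NIH/3T3 fibroblasts plus reporter T. cruzi · Doses – compound pinned at 50 nL/well, DMSO · Read-out basis – percent inhibition of parasite-derived β-gal signal · Signal – luminescent β-galactosidase signal after 60 min lysis · Also added – 5000 T. cruzi trypomastigotes/well · Medium – Low-serum DMEM with 2% FBS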
Of the large screens only hits and unclear results are named; the others gave an inactive call. This is a sample that favours compounds with a hit; in the whole collection about 2.3% have one here.

CCCCCCCOc1ccc(OC(=O)c2cccnc2)cc1	T cruzi repl 56.8
CCCS(=O)(=O)N1CCCC(C(=O)Oc2ccc(C)c(C)c2)C1 (centres undefined)	none
Cc1ccc(NC(=O)CCC(=O)N/N=C/c2ccc(O)cc2O)cc1	HIF activator 134.8
COc1cc(NC(=O)c2ccccc2)c(OC)cc1NC(=O)Cc1ccc(Br)cc1	Bfl-1 A1 inh 11.8 (no result: Beta apoptosis)
Cc1ccc(C(=O)Nc2nc(-c3ccccc3)c(-c3ccccc3)o2)cc1	T cruzi repl 59
Cc1nc(Nc2ccncc2)c2oc3ccccc3c2n1	T cruzi repl 73.1
O=C1NC(=O)N(Cc2ccccc2F)C1=O	none
CCc1n[nH]c(=S)n1/N=C/c1ccc(-c2ccc(Br)cc2)o1	HIF activator 22 (no result: KLF5 inhibitor)
Cc1ccc2nc(-c3ccccc3)cc(C(=O)N(C)CC(=O)Nc3ccccc3Br)c2c1	none (no result: KLF5 inhibitor)
CCOc1ccc2nc(NCCNC(=O)Nc3cccc(C)c3)c(C#N)cc2c1	Bfl-1 A1 inh 7.5
COc1cc(CNCCc2c[nH]c3ccccc23)ccc1OCc1ccccc1F	T cruzi repl 55
CC1CCCC(C)N1S(=O)(=O)c1ccc(S(=O)(=O)NCCc2ccncc2)cc1 (centres undefined)	T cruzi repl 57 (no result: Beta apoptosis)
Cc1ccc(C(C)C)c(OCC(=O)NC2CCN(C)CC2)c1	T cruzi repl 64
O=C(COc1ccc([N+](=O)[O-])cc1)NCc1cccnc1	none
CC(=O)Nc1ccc(C2=NNC(=Nc3cccc(S(=O)(=O)N(C)C)c3)SC2)cc1	Beta apoptosis 96
COc1ccc(Cl)cc1NC(=S)NCCC(c1ccccc1)c1ccccc1	T cruzi repl 56
Cc1cc(C)n(-c2nc(NCCCO)c3c4c(sc3n2)CCCC4)n1	Beta apoptosis 81.3
CC[n+]1ccc(/C=C/c2c[nH]c3ccccc23)cc1	T cruzi repl 70.5
COc1cc2c(cc1OC)C(COc1ccc(F)cc1)N(C(=O)c1ccco1)CC2 (centres undefined)	none
COc1ccc(NC(=O)CN(C)C(=O)Cc2n[nH]c(=O)c3ccccc23)cc1	none (no result: KLF5 inhibitor)
O=C(CSc1cccc[n+]1[O-])Nc1ccccc1Oc1ccccc1	T cruzi repl 82
O=C(CCn1cccn1)Nc1ccc2c(c1)OCO2	none
CN(C1=C(NC(=O)c2ccc(Cl)cc2)C(=O)c2ccccc2C1=O)c1ccccc1	Beta apoptosis 93
Cc1ccc(C)c(/C=C/C(=O)c2ccccc(=O)c2O)c1	T cruzi repl 58
CC(=O)Nc1ccc(Nc2nc(C)nc3c2oc2ccccc23)cc1	none
O=C(/C=C/c1ccccc1Cl)c1ccc(O)cc1	none
Cc1ccc(S(=O)(=O)N(C)S(=O)(=O)c2ccc(C#N)cc2)cc1	none
CCCn1c(NC(=O)c2ccc(Br)cc2)nc2ccccc21	none
O=[N+]([O-])c1ccc(/C=C/c2ccncc2)cc1	T cruzi repl 65
CCOC(=O)Nc1ccc2c(c1)N(C(=O)CCN(C)C)c1ccccc1S2	T cruzi repl 85
Cc1ccc2oc(=O)c3cnn(CC(=O)NC4CCN(Cc5ccccc5)CC4)c3c2c1	T cruzi repl 57
O=C(Cn1cnc([N+](=O)[O-])c1)Nc1ccccc1C(F)(F)F	none
CN1CCN(Cc2cc(Cl)c3cccnc3c2OC(=O)c2cccs2)CC1	none
CCN(CC(=O)NC1CCS(=O)(=O)C1)S(=O)(=O)c1ccc(Br)cc1 (centres undefined)	none (no result: HIF activator, KLF5 inhibitor, T cruzi repl)
COC(=O)CNC(c1ccccc1)c1cc(Br)ccc1NC(=O)CCN1CCOCC1 (centres undefined)	T cruzi repl 68.1
CC(=O)N(C)c1ccc(NC(=O)C(Sc2ccccc2)c2ccccc2)cc1 (centres undefined)	none (no result: Beta apoptosis)
Cc1ccc(C[n+]2cc(-c3ccc(Cl)cc3)n3c2CCC3)cc1	none (no result: HIF activator, T cruzi repl)
O=C(COc1ccccc1F)Nc1cc(S(=O)(=O)Nc2cccc(Cl)c2)ccc1O	none (no result: HIF activator, KLF5 inhibitor, T cruzi repl)
Oc1ccc(N=Nc2ccc3c(c2)OCCO3)c2ncccc12	Beta apoptosis 96, T cruzi repl 68
Cc1ccc(/C=C/C(=O)c2ccccc(=O)c2O)c(C)c1	none
COc1ccc(C(=O)O/N=C(\N)c2ccccc2)cc1	none
COc1ccc(COc2cc(-c3cccc(OC)c3)nc3ccc(NC(=O)c4ccc(C)cc4)cc23)cc1	none
CCN(CC)P(=O)(Nc1ccc(C)cc1Br)c1ccc(N(C)C)cc1NC(=O)c1ccco1 (centres undefined)	T cruzi repl 64
O=C(NCc1cccnc1)c1ccc(-c2ccc(Cl)cc2)o1	none
O=C(CSc1cccc[n+]1[O-])Nc1ccccc1C(F)(F)F	none (no result: HIF activator, KLF5 inhibitor, T cruzi repl)
O=c1[nH]sc2ccccc12	T cruzi repl 63 (no result: Beta apoptosis, Bfl-1 A1 inh)
O=C(NN=C(Cc1ccccc1)Cc1ccccc1)c1ccccc1O	none
CCCCN(C(=O)NCCCCCCNC(=O)N(CCCC)C1CCS(=O)(=O)C1)C1CCS(=O)(=O)C1 (centres undefined)	none
CCOC(=O)N1CCN(Cc2ccccc2Cl)CC1	none (no result: HIF activator, T cruzi repl)
COc1ccc(-c2c[n+](CC(=O)OC3CC(C)CCC3C(C)C)c3n2CCC3)cc1 (centres undefined)	Beta apoptosis 103
Fc1ccc(-c2cc(-c3nnc4n3CCCCC4)c3ccccc3n2)cc1	Beta apoptosis 97
COc1cccc(CCN2C(=O)C(=O)N([C@@H](CNCc3ccccc3)Cc3ccccc3F)C[C@@H]2C(C)(C)C)c1	none (no result: HIF activator, KLF5 inhibitor, T cruzi repl)
COc1cc2c(cc1OC)C(c1cc3cccc(C)c3[nH]c1=O)N(C(=O)c1ccco1)CC2 (centres undefined)	T cruzi repl 58
O=C(Nc1ccc(Cl)c(Cl)c1)Nc1nnc(CC2=CCCCC2)s1	Beta apoptosis 84.5
O=C(/C=C/c1ccccc1Cl)c1ccccc(=O)c1O	T cruzi repl 58
CCOc1ccc(CCNC(=O)c2nnn(CC(=O)Nc3c(C)cc(C)cc3C)c2N)cc1OCC	none (no result: Beta apoptosis)
O=C(COc1ccc2c(c1)oc(=O)c1ccccc12)NCCCN1CCOCC1	none
Cc1ccc(S(=O)(=O)NCC2CCCO2)cc1 (centres undefined)	none
COc1ccc(-c2cc3ccccc3oc2=O)cc1NC(=O)c1ccc([N+](=O)[O-])o1	Beta apoptosis 82.1, T cruzi repl 55.9
COc1cc(C(=O)NCC(=O)N/N=C(\C)Cc2ccccc2)cc(OC)c1OC	none
O=C(NCc1cccnc1)c1ccc(-c2cc(Cl)ccc2Cl)o1	T cruzi repl 56
